Structures are written as SMILES. Active and inactive are the calls of the source. The calls are words filed in the database; no cut-off is given here.

Experimental findings from ChEMBL document CHEMBL1140145, “Identification of non-nucleoside DNA synthesis inhibitors of vaccinia virus by high-throughput screening” (J Med Chem, 2008) are described below.

Series [1] has as its system Vaccinia virus. The series can be described thus: Antiviral activity against Vaccinia virus WR in BSC1 cells assessed as retention of antiviral potency by measuring exogenous double stranded DNA trapping. Format: functional, organism-based. The settings on record: Orthopoxvirus vaccinia, BSC-1.
Series [2] is described as follows: Selectivity index, TC50 for african green monkey BSC1 cells after 20 hrs to EC50 for Vaccinia virus WR in BSC1 cells after 20 hrs by cell protection assay. The class given is toxicity, cell-based, BSC-1. The note with it: read-out: Selectivity Index.
Series [3] has as its system Vaccinia virus. The series can be described thus: Inhibition of Vaccinia virus DNA synthesis in by rapid plate assay. Format: functional, organism-based. The settings on record: Orthopoxvirus vaccinia.
Series [4] concerns Vaccinia virus. The series can be described thus: Antiviral activity against Vaccinia virus WR in BSC1 cells assessed as reduction in plaque formation after 20 hrs. The class given is functional, organism-based. The settings on record: Orthopoxvirus vaccinia, BSC-1, 20 h.
A short description of series [5]: Cytotoxicity against african green monkey BSC1 cells after 20 hrs WST-1 based assay. Format: cell-based, BSC-1. The note with it: chlorocebus aethiops, read-out: TC50. Summed up: (§1)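 Uninfected BS-C-1 cells in phenol red-free medium, seeded 5000 (20 h), 1000 (3-day) or 200 (5-day) cells/well, exposed next day to compound in two-fold serial dilutions (top 200 µM; 1% DMSO final) at 37°C. WST-1 added 30 min, A450 read. Triplicates; percent cytotoxicity vs DMSO fitted four-parameter sigmoidal for TC50.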

The nature of series [6]: Cytotoxicity against african green monkey BSC1 cells after 120 hrs WST-1 based assay. The class given is cell-based, BSC-1. The note with it: chlorocebus aethiops, read-out: TC50. Summed up:
as §1

Series [7] has as its system Vaccinia virus. The series can be described thus: Antiviral activity against Vaccinia virus WR in BSC1 cells assessed as protection from virus-induced lysis of cell monolayer after 20 hrs. Format: functional, organism-based. The settings on record: Orthopoxvirus vaccinia, BSC-1, 20 h.
The nature of series [8]: Selectivity index, TC50 for african green monkey BSC1 cells after 72 hrs to EC50 for Vaccinia virus WR in BSC1 cells after 72 hrs by cell protection assay. The class given is toxicity, cell-based, BSC-1. The settings on record: read-out: Selectivity Index.
Series [9] is described as follows: Cytotoxicity against african green monkey BSC1 cells after 72 hrs WST-1 based assay. The note with it: chlorocebus aethiops, read-out: TC50. The class given is cell-based, BSC-1. Summed up:
as §1
(In general: Formazan colour is commonly taken as a measure of viable cells.)

With `COC(=O)c1cccc2c1-c1ccccc1/C2=N\O`, in the series with Vaccinia virus [1], the result was Active. The selectivity ratio at 20 h in series [2] worked out at 13.2. The compound also came in with an IC50 in the series on Vaccinia virus [3] of 108 µM. Also, the concentration for a half-maximal effect (EC50) was 10 µM in the series with Vaccinia virus [4] and 9.6 µM with Vaccinia virus [7]. Besides, the CC50 at 20 h in series [5] came out at 127 µM. The CC50 at 120 h in series [6] is 20 µM. In addition, in series [8], the selectivity ratio at 72 h was determined as 3.2.
With `Cc1cc(OC(=O)c2ccco2)nc(SCc2c(Cl)cccc2Cl)n1`, the outcome with Vaccinia virus [1] was Active. The selectivity ratio at 20 h in series [2] was over 2. In addition, 52 µM corresponded to half-maximal inhibition with Vaccinia virus [3] (IC50). Besides, the concentration giving a half-maximal response (EC50) came to 75 µM in the series with Vaccinia virus [4] and 100 µM with Vaccinia virus [7]. The CC50 at 20 h in [5] is over 100 µM. In addition, the CC50 at 120 h in series [6] is over 100 µM. In addition, the CC50 at 72 h in series [9] was over 100 µM.
For `N=C1S/C(=C/c2ccco2)C(=O)N1c1nccs1`, the result in the series with Vaccinia virus [1] was Active. For the same compound, the selectivity ratio at 20 h in [2] was over 1.2. This compound also registered a concentration for half-maximal inhibition (IC50) with Vaccinia virus [3] of 32 µM. In addition, the EC50 with Vaccinia virus [4] came to 75 µM; in the series on Vaccinia virus [7] it was 80 µM. The CC50 at 20 h in [5] is over 100 µM. In addition, the CC50 at 120 h in series [6] was 50 µM. Besides, the CC50 at 72 h in [9] is over 100 µM.
Take `CCn1c2ccccc2c2ccc(/C=N/n3cnnc3)cc21`: in the series with Vaccinia virus [1], the outcome was Active. In [2], the selectivity ratio at 20 h is over 4. In the series with Vaccinia virus [3], this compound registered an IC50 of 131 µM. For the same compound, the 50% effective concentration (EC50) in the series with Vaccinia virus [4] and in the series with Vaccinia virus [7] was 50 µM in each case. Moreover, the CC50 at 20 h in [5] is over 200 µM. Besides, in [6], the CC50 at 120 h stood at 3 µM. Besides, the CC50 at 72 h in [9] stood at 36 µM.
In the case of `COc1ccc(-c2cc3ccccn3c2C(=O)c2cccnc2)c(OC)c1`, the outcome with Vaccinia virus [1] was inactive. Moreover, the selectivity ratio at 20 h in series [2] is over 2.3. This compound also registered an IC50 in the series with Vaccinia virus [3] of 25 µM. The EC50 in the series with Vaccinia virus [4] came out at 100 µM; in the series with Vaccinia virus [7], 87 µM. The CC50 at 20 h in series [5] was over 200 µM. Also, the CC50 at 120 h in series [6] was 60 µM. Moreover, the CC50 at 72 h in [9] was 152 µM.
As to `O=C1/C(=C/C2CCCO2)CC/C1=C\C1CCCO1` (stereo not drawn), in the series with Vaccinia virus [1], the outcome was Active. Also, in [2], the selectivity ratio at 20 h was over 1. Further, the midpoint of inhibition in the series with Vaccinia virus [3], the IC50, lay at 239 µM. Also, the EC50 in the series on Vaccinia virus [4] was found to be 50 µM; in the series with Vaccinia virus [7], 100 µM. Also, the CC50 at 20 h in series [5] was over 100 µM. The CC50 at 120 h in [6] is 50 µM. Moreover, the CC50 at 72 h in series [9] was over 100 µM.

One may read the IC50 as the concentration that gives 50% inhibition. The term EC50 denotes the midpoint of the concentration-response curve.
